Consider 23 molecules from ChEMBL document CHEMBL1135993, “4,5-diphenyltriazol-3-ones: openers of large-conductance Ca(2+)-activated potassium (maxi-K) channels” (J Med Chem, 2002).

Each structure is given as a SMILES string.

The test addresses Calcium-activated potassium channel subunit alpha-1 (Mus musculus) (UniProt Q08460). Nature of the test: Percent opening of mouse maxi-K channel expressed in xenopus oocyte at a concentration of 20 umolar under voltage clamp. Format: functional. The following applies: Xenopus laevis oocytes. In short, it runs like this:
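Xenopus laevis oocytes injected with mSlo cRNA 2–6 days before recording, kept at 17 °C in ND96 (mM: NaCl 90, KCl 1.0, CaCl2 1.0, MgCl2 1.0, HEPES 5.0, pH 7.5) with 5% horse serum and penicillin/streptomycin. Two-electrode voltage clamp, steps 500–750 ms, +20 mV increments from −60 mV holding to +140 mV. Compound gravity-perfused at 20 μM. Iberiotoxin-sensitive outward current expressed as percent of control; mean of ≥5 oocytes.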

Sequence of Calcium-activated potassium channel subunit alpha-1 (Mus musculus) (Q08460 whole entry, the tested form may be a part): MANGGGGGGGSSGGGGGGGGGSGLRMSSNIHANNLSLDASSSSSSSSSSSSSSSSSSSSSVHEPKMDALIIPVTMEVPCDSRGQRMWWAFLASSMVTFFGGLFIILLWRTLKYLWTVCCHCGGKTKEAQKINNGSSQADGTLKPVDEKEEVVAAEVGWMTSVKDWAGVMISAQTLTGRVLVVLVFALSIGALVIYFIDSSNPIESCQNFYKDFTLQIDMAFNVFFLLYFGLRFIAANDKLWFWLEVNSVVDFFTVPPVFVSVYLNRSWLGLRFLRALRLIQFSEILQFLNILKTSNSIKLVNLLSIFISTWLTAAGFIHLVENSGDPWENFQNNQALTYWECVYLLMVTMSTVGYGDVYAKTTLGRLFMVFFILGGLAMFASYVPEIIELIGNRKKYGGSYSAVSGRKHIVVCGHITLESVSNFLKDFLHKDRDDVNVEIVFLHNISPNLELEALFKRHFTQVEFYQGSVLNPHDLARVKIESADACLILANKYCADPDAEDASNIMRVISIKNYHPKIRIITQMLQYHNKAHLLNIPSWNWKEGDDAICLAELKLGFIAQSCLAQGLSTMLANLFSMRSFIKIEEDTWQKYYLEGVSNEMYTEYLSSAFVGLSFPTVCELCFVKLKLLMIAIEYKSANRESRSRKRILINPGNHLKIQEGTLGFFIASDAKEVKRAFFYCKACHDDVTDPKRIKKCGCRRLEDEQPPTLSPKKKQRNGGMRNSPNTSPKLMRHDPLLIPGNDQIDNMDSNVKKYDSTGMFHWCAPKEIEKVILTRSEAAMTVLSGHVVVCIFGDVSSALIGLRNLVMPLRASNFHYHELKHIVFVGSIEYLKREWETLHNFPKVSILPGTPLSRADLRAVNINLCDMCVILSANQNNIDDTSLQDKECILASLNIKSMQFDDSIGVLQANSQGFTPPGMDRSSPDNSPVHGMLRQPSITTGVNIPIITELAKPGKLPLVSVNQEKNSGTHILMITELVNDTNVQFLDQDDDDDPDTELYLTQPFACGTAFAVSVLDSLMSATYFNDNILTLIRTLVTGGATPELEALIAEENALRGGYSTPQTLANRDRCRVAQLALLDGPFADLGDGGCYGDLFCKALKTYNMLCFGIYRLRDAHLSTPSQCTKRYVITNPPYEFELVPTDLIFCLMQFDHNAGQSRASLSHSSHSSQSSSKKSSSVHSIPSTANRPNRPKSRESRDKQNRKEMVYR

As to `Oc1ccc(Cl)cc1Cc1nccn1-c1ccc(C(F)(F)F)cc1`, the Activity is 105%.
With `Oc1ccc(Cl)cc1-n1c(O)nnc1-c1ccccc1`, the Activity is 101%.
`O=c1[nH]c2cc(C(F)(F)F)ccc2n1-c1cc(C(F)(F)F)ccc1O`: the Activity was 116%.
The figure for `Oc1ccc(Cl)cc1-c1nnc(O)n1Cc1ccc(C(F)(F)F)cc1` is 128%; for `O=c1[nH]c2cc(C(F)(F)F)ccc2n1-c1cc(Cl)ccc1O` it is 132%; for `Nc1nnc(-c2ccc(C(F)(F)F)cc2)n1-c1cc(Cl)ccc1O` it is 117%.
Regarding `Oc1ccc(Cl)cc1-n1c(O)nnc1-c1ccccc1C(F)(F)F`, the Activity came out at 107%.
Consider `Oc1ccc(Cl)cc1Cc1nnc(O)n1-c1ccc(C(F)(F)F)cc1`, for which the Activity was determined as 84%.
Consider `Cn1nc(-c2ccc(C(F)(F)F)cc2)n(-c2cc(Cl)ccc2O)c1=O`, for which the Activity came to 93%.
Consider `Oc1ccc(Cl)cc1-n1cncc1-c1ccc(C(F)(F)F)cc1`, for which the Activity turned out to be 126%.
The figure for `Oc1ccc(Cl)cc1-n1c(O)nnc1-c1cc(C(F)(F)F)cc(C(F)(F)F)c1` is 159%; for `Oc1ccc(Cl)cc1-n1c(O)nnc1Cc1ccc(C(F)(F)F)cc1` it is 125%; for `Oc1ccc(Cl)c(-n2c(O)nnc2-c2ccc(C(F)(F)F)cc2)c1` it is 101%.
On to `Oc1ccc(Cl)cc1-n1c(O)nnc1-c1ccc(C(F)(F)F)cc1`, for which the Activity was found to be 121%.
In the case of `O=c1onc(-c2ccc(C(F)(F)F)cc2)n1Cc1cc(Cl)ccc1O`, the Activity was determined as 101%.
As for `Oc1ccc(Cl)cc1Cn1c(O)nnc1-c1ccc(C(F)(F)F)cc1`, the Activity is 109%.
With `Oc1ccc(Cl)cc1-n1c(O)nnc1-c1cccc(C(F)(F)F)c1`, the Activity was determined as 138%.
Consider `Oc1ccc(Cl)cc1-n1c(S)nnc1-c1ccc(C(F)(F)F)cc1`, for which the Activity is 128%.
For the molecule `O=c1onc(-c2cc(C(F)(F)F)cc(C(F)(F)F)c2)n1-c1cc(Cl)ccc1O`, the Activity came out at 92%.
In the case of `Oc1ccc(Cl)cc1-n1cnnc1-c1ccc(C(F)(F)F)cc1`, the Activity was 102%.
Take `Oc1ccc(Cl)cc1-c1nnc(O)n1-c1ccc(C(F)(F)F)cc1`: the Activity was determined as 123%.
On to `Oc1ccc(-n2c(O)nnc2-c2ccc(C(F)(F)F)cc2)cc1Cl`, for which the Activity turned out to be 99%.
`Oc1ccc(Cl)cc1-n1c(O)nnc1-c1ccc(F)cc1`: the Activity amounted to 118%.
